From ChEMBL document CHEMBL1156597, “Structure-activity relationship of kahalalide F synthetic analogues” (J Med Chem, 2008)

Key:
[1] = system: DU-145; assay: Cytotoxicity against human DU145 cells after 48 hrs by SRB assay; type: functional, cell-based; conditions: Homo sapiens, DU-145, 48 h; for CC50: read-out: LC50 (the source's name)
How it was run: (§1)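 Cells grown in RPMI 1640 with 10% FBS and penicillin/streptomycin at 37 °C and 5% CO₂, trypsinized, then seeded at 5 × 10³/well. After 18 h drug-free attachment, samples in DMSO/EtOH/PBS (0.5:0.5:99) were added for 48 h continuous exposure. Cells were fixed with cold TCA (1 h, 4 °C) and stained with SRB (10 min). Tris-solubilized stain read at 490 nm. Triplicate wells, mean ± SD; GI₅₀ derived.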

[2] = Cytotoxicity against human IGROV-ET cells after 48 hrs by SRB assay; type: functional; conditions: for CC50: read-out: LC50 (the source's name); how it was run: as §1
[3] = system: LoVo; assay: Cytotoxicity against human LoVo cells after 48 hrs by SRB assay; type: functional; conditions: for CC50: read-out: LC50 (the source's name)
[4] = system: HeLa; assay: Cytotoxicity against human HeLa cells after 48 hrs by SRB assay; type: functional; conditions: for CC50: read-out: LC50 (the source's name); how it was run: as §1
[5] = system: HT-29; assay: Cytotoxicity against human HT29 cells after 48 hrs by SRB assay; type: functional, cell-based; conditions: Homo sapiens, HT-29, 48 h; for CC50: read-out: LC50 (the source's name); how it was run: as §1
[6] = system: LoVo; assay: Cytotoxicity against human doxorubicin resistant LoVo cells after 48 hrs by SRB assay; type: functional; conditions: for CC50: read-out: LC50 (the source's name); how it was run: as §1
[7] = system: SK-BR-3; assay: Cytotoxicity against human SKBR3 cells after 48 hrs by SRB assay; type: functional; conditions: SK-BR-3, 48 h; for CC50: read-out: LC50 (the source's name); how it was run: as §1
[8] = Cytotoxicity against human IGROV cells after 48 hrs by SRB assay; type: functional; conditions: for CC50: read-out: LC50 (the source's name); how it was run: as §1
[9] = Cytotoxicity against human HeLa-APL cells after 48 hrs by SRB assay; type: functional; how it was run: as §1
[10] = system: SK-MEL-28; assay: Cytotoxicity against human SK-MEL-28 cells after 48 hrs by SRB assay; type: functional, cell-based; conditions: Homo sapiens, SK-MEL-28, 48 h; for CC50: read-out: LC50 (the source's name); how it was run: as §1
[11] = system: K562; assay: Cytotoxicity against human K562 cells after 48 hrs by SRB assay; type: functional; conditions: K562, 48 h; for CC50: read-out: LC50 (the source's name); how it was run: as §1
[12] = system: LNCaP; assay: Cytotoxicity against human LNcaP cells after 48 hrs by SRB assay; type: functional; conditions: for CC50: read-out: LC50 (the source's name); how it was run: as §1
[13] = system: A549; assay: Cytotoxicity against human A549 cells after 48 hrs by SRB assay; type: functional, cell-based; conditions: Homo sapiens, A549, 48 h; how it was run: as §1
[14] = system: PANC-1; assay: Cytotoxicity against human PANC1 cells after 48 hrs by SRB assay; type: functional; conditions: PANC-1, 48 h; for CC50: read-out: LC50 (the source's name); how it was run: as §1

For `C/C=C1\NC(=O)[C@H](Cc2ccccc2)NC(=O)[C@@H](C(C)C)NC(=O)[C@@H]([C@H](C)CC)NC(=O)[C@H](NC(=O)[C@H](NC(=O)[C@H](CCCN)NC(=O)[C@H]2CCCN2C(=O)[C@H](NC(=O)[C@@H](NC(=O)[C@@H](NC(=O)[C@H](NC(=O)CCCCCC)C(C)C)[C@@H](C)O)C(C)C)C(C)C)[C@H](C)CC)[C@H](C)OC(=O)[C@H](C(C)C)NC1=O`, the GI50 [1] was 0.88 µM, the GI50 ([1]; read-out: GI50) was 0.848 µM and the CC50 [1] was 0.895 µM. For the same compound, the GI50 [2] was 0.304 µM, the GI50 ([2]; read-out: GI50) was 0.289 µM and the CC50 [2] was 0.394 µM. The GI50 [3] was 0.32 µM, the TGI [3] was 0.324 µM and the CC50 [3] was 0.326 µM. The GI50 [4] was 0.965 µM, the TGI [4] was 0.882 µM and the CC50 [4] was 0.806 µM. It also gave a GI50 [5] of 0.499 µM, a TGI [5] of 0.583 µM and a CC50 [5] of 1.07 µM. It also gave a GI50 [6] of 0.264 µM, a TGI [6] of 0.244 µM and a CC50 [6] of 0.175 µM. The GI50 [7] was 0.0363 µM, the GI50 ([7]; read-out: GI50) was 0.227 µM and the CC50 [7] was 0.363 µM. It also gave a GI50 [8] of 0.404 µM, a GI50 ([8]; read-out: GI50) of 0.354 µM and a CC50 [8] of 0.421 µM. It also gave a GI50 [9] of 0.781 µM, an LC50 (concentration giving 50% net cell kill) [9] of 0.864 µM and a TGI [9] of 0.822 µM. For the same compound, the GI50 [10] was 0.915 µM, the GI50 ([10]; read-out: GI50) was 0.808 µM and the CC50 [10] was 0.991 µM. For the same compound, the GI50 [11] was 2.74 µM, the TGI [11] was 2.97 µM and the CC50 [11] was 1.99 µM. It also gave a GI50 [12] of 1.09 µM, a TGI [12] of 0.863 µM and a CC50 [12] of 0.861 µM. The LC50 [13] was 1.15 µM, the TGI [13] was 1.16 µM and the GI50 ([13]; read-out: GI50) was 1.18 µM. For the same compound, the GI50 [14] was 2.36 µM, the TGI [14] was 3.78 µM and the CC50 [14] was 2.72 µM.

For `C/C=C1\NC(=O)[C@H](Cc2ccccc2)NC(=O)[C@@H](C(C)C)NC(=O)[C@@H]([C@H](C)CC)NC(=O)[C@H](NC(=O)[C@H](NC(=O)[C@H](CCCN)NC(=O)[C@H]2CCCN2C(=O)[C@H](NC(=O)[C@@H](NC(=O)[C@@H](NC(=O)[C@H](NC(=O)C(F)(F)C(F)(F)C(F)(F)C(F)(F)C(F)(F)C(F)(F)F)C(C)C)[C@@H](C)O)C(C)C)C(C)C)[C@H](C)CC)[C@H](C)OC(=O)[C@H](C(C)C)NC1=O`, the GI50 [1] was 0.614 µM, the GI50 ([1]; read-out: GI50) was 0.534 µM and the CC50 [1] was 0.708 µM. For the same compound, the GI50 [2] was 0.814 µM, the GI50 ([2]; read-out: GI50) was 0.697 µM and the CC50 [2] was 1.04 µM. It also gave a GI50 [3] of 1.16 µM, a TGI [3] of 1.18 µM and a CC50 [3] of 0.798 µM. The GI50 [4] was 0.961 µM, the TGI [4] was 0.947 µM and the CC50 [4] was 0.931 µM. For the same compound, the GI50 [5] was 0.513 µM, the TGI [5] was 0.52 µM and the CC50 [5] was 0.563 µM. The GI50 [6] was 0.286 µM, the TGI [6] was 0.289 µM and the CC50 [6] was 0.29 µM. The TGI [7] was 0.453 µM, the GI50 ([7]; read-out: GI50) was 0.291 µM and the CC50 [7] was 0.578 µM. For the same compound, the GI50 [8] was 0.584 µM, the GI50 ([8]; read-out: GI50) was 0.854 µM and the CC50 [8] was 0.459 µM. It also gave a GI50 [9] of 0.596 µM, an LC50 (concentration giving 50% net cell kill) [9] of 1.2 µM and a TGI [9] of 0.888 µM. For the same compound, the GI50 [10] was 0.765 µM, the GI50 ([10]; read-out: GI50) was 0.734 µM and the CC50 [10] was 0.794 µM. The GI50 [11] was 0.83 µM, the TGI [11] was 1.01 µM and the CC50 [11] was 1.22 µM. For the same compound, the GI50 [12] was 0.758 µM, the TGI [12] was 0.757 µM and the CC50 [12] was 0.753 µM. It also gave a GI50 [13] of 0.745 µM, an LC50 [13] of 0.865 µM and a GI50 ([13]; read-out: GI50) of 0.636 µM. For the same compound, the GI50 [14] was 2.32 µM, the TGI [14] was 3.46 µM and the CC50 [14] was 2 µM.
